# A selection: hits, their analogues and other compounds. The true share with any hit is near 3.6%.
# SR-BI DiI inh – inhibitors of mouse SR-BI mediated HDL lipid uptake. 320,000 tested, 0.96% active. ldlA[mSR-BI] CHO cells, DiI-HDL uptake fluorescence, 3 h. inhibition, % at 12.5 µM. Q61009;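 active = mean replicate inhibition of at least 70% and a set share of replicates each scoring 70 or more; inconclusive = meets just one of the two criteria; inactive = fails both criteria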;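 also: 0% = median of neutral control wells and 100% = median of positive control wells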
# Target sequence (Q61009 whole entry, looked up): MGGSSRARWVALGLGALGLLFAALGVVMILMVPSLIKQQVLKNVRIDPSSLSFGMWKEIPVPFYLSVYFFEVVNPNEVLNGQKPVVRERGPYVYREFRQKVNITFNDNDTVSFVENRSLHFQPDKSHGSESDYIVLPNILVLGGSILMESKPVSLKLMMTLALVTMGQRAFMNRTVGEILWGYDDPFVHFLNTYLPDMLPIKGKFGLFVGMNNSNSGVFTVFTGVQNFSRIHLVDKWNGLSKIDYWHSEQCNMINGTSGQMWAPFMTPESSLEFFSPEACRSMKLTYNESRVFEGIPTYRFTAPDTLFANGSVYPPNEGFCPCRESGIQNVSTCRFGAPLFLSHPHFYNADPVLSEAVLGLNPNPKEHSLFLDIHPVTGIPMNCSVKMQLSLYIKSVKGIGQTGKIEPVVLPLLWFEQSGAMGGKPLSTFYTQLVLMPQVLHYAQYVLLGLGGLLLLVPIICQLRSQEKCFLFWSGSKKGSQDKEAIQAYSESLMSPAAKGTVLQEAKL
# Wnt act – activates Wnt/beta-catenin signaling in a reporter cell assay; activator, plate reader; activation, % at 9.35 µM; 300,000 tested, 1.2% active; AID 743398; in the data active = activation above about 30%, passing the limit was not always enough; inconclusive = no clear call, values can overlap the other calls;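 also: 0% = neutral control wells and 100% = positive control wells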
# SR-BI uptake up – SR-BI HDL lipid transfer activation; CHO ldlA[mSR-BI] cells, DiI-HDL uptake fluorescence, 3 h; 100 = double the neutral-control signal; activation, % at 12.5 µM; 320,000 tested, 0.096% active; AID 504775;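 active = mean replicate activation of at least 60% and every replicate at or above 60%; inconclusive = mean or all-replicate condition met, but not both; inactive = mean below 60% and not all replicates reaching 60%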;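 also: 0% = median plate neutral-control signal and 100% = twice that signal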
#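 Test system: SR-BI-overexpressing, LDLR-lacking CHO cells; Also added: labelled HDL, 10 µg/mL; Measured by: bottom-read cell fluorescence after medium removal, ex 550/em 595 nm; Timing: 3 h uptake period with compound, 37 °C; Buffer or medium: F12, 0.5% BSA, 25 mM HEPES; Doses: single compound concentration, delivered by pin transfer.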
# MITF act – activators of MITF-driven TRPM1 promoter activity in SK-MEL-5 cells; SK-MEL-5 TRPM1-promoter luciferase, 24 h; % of positive control, neutral wells = 0; activation, % at 12.5 µM; AID 588334; 300,000 tested, 0.75% active;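 active = mean activation of at least 80% with every replicate also reaching 80%; inconclusive = mean reaches 80% but some replicate falls short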;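 also: 0% = neutral control wells and 100% = parthenolide positive control wells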
# HSF-1 act – increases HSF-1 driven luciferase reporter signal. NIH3T3-HGL HSF-1 luciferase reporter, MG132, 8 h; 100% = twice DMSO control signal. activation, % at 9 µM. 300,000 tested, 1.7% active. AID 504408;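 active = mean replicate activation of at least 50% with a set share of replicates each reaching 50%; inconclusive = only one of those two conditions met; inactive = mean below 50% and too few replicates reaching it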;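 also: 0% = median of the neutral control wells and 100% = twice that signal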
# * marks the source's active call; other numbers are inactive results; ? = inconclusive; . = not tested or not shown.
SMILES,SR-BI DiI inh,Wnt act,SR-BI uptake up,MITF act,HSF-1 act
O=C1CC(c2ccccc2)CC(O)=C1C=Nc1ccc(Cl)cc1 (stereo not given),-9,-10,9,9,141*
N#Cc1cccc(NC(=O)c2cc(C3CCCCN3C(=O)c3ccc4c(c3)CCO4)on2)c1 (stereo not given),.,-1,.,.,.
O=C1c2ccccc2C(c2nnnn2Cc2ccccc2)N1Cc1cccc(F)c1 (stereo not given),.,-3,.,.,.
CC(=O)Nc1ccc(-c2ccnc3c2CC(C)(C(=O)NC(C)C)O3)cc1 (stereo not given),.,41*,.,.,.
O=C(c1cc(-c2ccc(O)cc2)on1)N1CCCC1,2,-2,-2,36,27
Fc1cc(NC(=S)NCc2ccc(CNC(=S)Nc3ccc(Cl)c(F)c3)cc2)ccc1Cl,73*,-7,-73,-11,40
Cc1ccc(NC(=S)Nc2ccc(-c3nnc4n3CCCCC4)cc2)cc1C,.,-2,.,.,.
Cc1cc(Cl)c2oc(C(=O)N3CCN(c4cccc(C)n4)CC3)c(C)c2c1,-12,18,12,.,73*
O=C(N/N=C/c1ccco1)c1cccc(N2CCCC2=O)c1,6,0,-6,18,4
CCOC(=O)Cc1csc(NC(=O)COc2ccc(N(C)S(=O)(=O)c3ccc(C)cc3)cc2)n1,?,-6,-72,-6,-4
COc1ccc2cc(-c3ccccc3)c(=O)oc2c1,-14,42*,14,36,35
CN1CCCCC(NC(=O)c2ccc(F)c(F)c2)C1=O (stereo not given),.,13,.,.,.
Cc1cccc(S(=O)(=O)NC(=O)C2(C)CCN2C(=O)c2ccccc2)c1 (stereo not given),.,0,.,.,.
CCOC(=O)C1=C(C(=O)OCC)C2N(Cc3ccc(Br)cc3)c3ccccc3[C@@]23C[C@@H](C(=O)OC)N(S(=O)(=O)c2ccc(F)cc2)C3=N1 (stereo not given in full),.,-3,.,.,.
O=C(NCc1ccccc1)c1cc(C2CCCCN2C(=O)c2cccs2)on1 (stereo not given),.,0,.,.,.
O=C(N/N=C/c1cn(-c2cccs2)nc1-c1ccccc1)c1ccc(O)cc1,20,.,-20,30,57*
COc1ccc(C(=O)OCCc2ccc(O)cc2)cc1,24,17,-24,130*,43
COc1cccc(/C=N/Nc2nc3ccccc3[nH]2)c1O,.,17,.,-17,49
CCOc1ccc(C(=O)Nc2ccc3nc(N4CCN(CC)CC4)cc(C)c3c2)cc1,51,1,-51,-8,6
O=C(Nc1ccccc1N1CCN(C(=O)c2ccc(Cl)cc2)CC1)c1cccc(F)c1,74*,-2,-74,17,-5
CC1CCC(C(C)C)C(=O)/C1=C/c1ccc(N)cc1 (stereo not given),.,53*,.,112*,34
Cc1ccc(OCCNC(=O)[C@@H](Cc2ccccc2)NC(=O)[C@H]2O[C@@H](n3ccc(=O)[nH]c3=O)[C@H](O)[C@@H]2O)cc1C,.,-3,.,.,.
Brc1ccccc1C1Cc2nnccc2CN1 (stereo not given),.,28,.,.,.
COc1cc(NC(=O)c2ccc(Cl)cc2Cl)ccc1NC(=O)c1cccs1,73*,11,-73,25,3
COc1ccc(-c2csc3nc(-c4ccccc4F)oc(=O)c23)cc1,10,0,-10,.,78*
SMILES,SR-BI DiI inh,Wnt act,SR-BI uptake up,MITF act,HSF-1 act
CC1(C)Nc2ccc(O)cc2-c2c1ssc2=S,12,.,-12,-11,-52
CCC(=O)Nc1cccc(-c2cn3cccc(C)c3n2)c1,?,25,-71,.,6
CCOC(=O)c1ccc(NC(=O)Nc2cccc(C)n2)cc1,1,0,-1,18,30
Cc1ccc(S(=O)(=O)Nc2cccc3cccnc23)c([N+](=O)[O-])c1,6,15,-6,-88,220*
COc1ccc(/C=C/C(O)=C2/C(=O)N(C)C3(C)CC2c2ccccc2O3)cc1 (stereo not given),47,-7,-47,-20,65*
Cc1onc(-c2ccccc2Cl)c1C(=O)N1CCCCC1,.,-3,.,7,6
Cc1ccc(C2=N/C(=C/N3CCOCC3)C(=O)O2)cc1,-4,.,4,92*,30
Cc1ccc(C(=O)O/N=C(\N)Cc2cccc3ccccc23)cc1,1,0,-1,-7,64*
CC(C)(C)S(=O)(=O)N1C[C@@H]2C(=C(CCO)C[C@@H]3C(=O)N(c4ccccc4)C(=O)[C@@H]32)[C@H]1CCO,.,-2,.,.,.
CCc1nc2ccc(C(=O)Nc3ccc(OC)c(OC)c3)cn2c1N(CCC(C)C)CCN(C)C,.,-1,.,.,.
Cn1c(-c2ccsc2)c(-c2cccs2)c2cc(-c3ccc4[nH]ccc4c3)ccc21,34,-3,-34,13,.
COc1ccc(OCc2cc(C(=O)N(C)Cc3cc(C)no3)no2)c(Cl)c1,18,4,-18,47,30
Cc1c(Cl)cccc1NC(=O)CCCN1C(=O)c2cccnc2C1=O,5,34*,-5,8,2
COc1ccc(C2=NN(C(C#N)c3ccc(OC)cc3)C(c3ccccc3)C2)cc1 (stereo not given),25,28,-25,27,64*
CCCn1c(SCC(=O)Nc2cc(Cl)ccc2OC)nc(O)cc1=O,-8,-2,8,1,.
Cc1ccc(NC(=O)c2ccc(OCc3c(C)noc3C)cc2)cc1C,89*,13,-89,-9,.
COCCN(C(=O)C1CC(=O)N(Cc2ccccc2)C1)c1nc(-c2ccc([N+](=O)[O-])cc2)cs1 (stereo not given),62,7,-62,-7,.
C/C(=N/NC(=O)c1cccs1)c1ccco1,-2,1,2,33,56*
O=C(O)c1cc([N+](=O)[O-])ccc1NCc1ccccc1,1,1,-1,-3,20
Cc1cnc(C(=O)OCC(=O)Nc2ccc(Br)c(C)c2)cn1,-6,-1,6,-10,.
COc1ccc(CCNC(=O)COc2coc(CN3c4ccccc4CC3C)cc2=O)cc1OC (stereo not given),85*,-2,-85,-23,-6
COCCn1c(SCC(=O)NC2CCCCC2)nc2c(c1=O)SCC2,-7,1,7,-2,58*
Fc1ccccc1CSc1nnc(-c2cccs2)o1,.,42*,.,106*,67*
Cc1ccc(NC2=NC3(CCCC3)N=C(N)N2)c(C)c1,2,0,-2,-19,83*
CCOC(=O)c1c2c(n(Cc3ccccc3)c1C)C(=O)C(=O)c1ccccc1-2,33,-6,-33,-103,99*
COc1ccc(C2CC(c3cccs3)=NN2S(C)(=O)=O)cc1 (stereo not given),.,24,.,44,6
Cc1nnc(Sc2cc(NCCO)c([N+](=O)[O-])c3nonc23)s1,14,-6,-14,-65,153*
S=C1Cc2ccccc2N1,97*,-18,-97,-90,-78
Cc1ccccc1CN1[C@@H](C)[C@H](c2ccccc2)Oc2cccc(NCCc3ccccc3)c2S1(=O)=O,.,-6,.,.,.
CSc1nc2nccc(-c3ccc(Cl)cc3)n2n1,2,.,-2,4,-7

# From PubChem
